Experimental data as given in ChEMBL document CHEMBL1833793 (Bioorg Med Chem Lett, 2011).

Assays:
[1] = target: T1, Neuropeptide Y receptor type 5 (Homo sapiens, UniProt Q15761); assay: Antagonist activity at human NPY5 receptor assessed as calcium mobilization by FLIPR assay; type: functional
T1 sequence (Q15761 whole entry): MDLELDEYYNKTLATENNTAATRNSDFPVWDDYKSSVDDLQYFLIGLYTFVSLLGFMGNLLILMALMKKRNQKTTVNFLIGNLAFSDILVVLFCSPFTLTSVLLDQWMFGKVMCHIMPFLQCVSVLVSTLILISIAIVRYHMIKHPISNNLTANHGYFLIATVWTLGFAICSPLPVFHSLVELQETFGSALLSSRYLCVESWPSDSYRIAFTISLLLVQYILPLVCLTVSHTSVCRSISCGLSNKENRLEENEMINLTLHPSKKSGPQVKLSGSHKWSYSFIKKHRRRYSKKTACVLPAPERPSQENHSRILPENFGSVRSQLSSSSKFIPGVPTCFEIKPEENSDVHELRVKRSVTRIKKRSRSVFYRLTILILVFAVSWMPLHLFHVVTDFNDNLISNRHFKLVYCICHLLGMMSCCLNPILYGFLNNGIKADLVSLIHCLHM

[2] = target: T1, Neuropeptide Y receptor type 5; assay: Binding affinity to human NPY5 receptor
[3] = target: T2, Neuropeptide Y receptor type 1 (Homo sapiens, UniProt P25929); assay: Antagonist activity at human NPY1 receptor assessed as calcium mobilization by FLIPR assay; type: functional
T2 sequence (P25929 whole entry): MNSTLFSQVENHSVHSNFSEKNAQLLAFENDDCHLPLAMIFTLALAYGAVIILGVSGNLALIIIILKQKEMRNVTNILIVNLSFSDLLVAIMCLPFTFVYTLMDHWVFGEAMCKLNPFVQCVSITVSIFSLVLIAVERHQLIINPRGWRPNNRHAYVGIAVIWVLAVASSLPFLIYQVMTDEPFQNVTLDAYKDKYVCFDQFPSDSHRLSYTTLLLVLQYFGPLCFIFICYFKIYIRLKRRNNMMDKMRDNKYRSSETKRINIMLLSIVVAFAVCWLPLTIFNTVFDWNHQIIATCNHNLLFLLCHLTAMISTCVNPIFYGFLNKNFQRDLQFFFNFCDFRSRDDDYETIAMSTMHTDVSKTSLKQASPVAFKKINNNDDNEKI

[4] = target: T3, Neuropeptide Y receptor type 2 (Homo sapiens, UniProt P49146); assay: Antagonist activity at human NPY2 receptor assessed as calcium mobilization by FLIPR assay; type: functional
T3 sequence (P49146 whole entry): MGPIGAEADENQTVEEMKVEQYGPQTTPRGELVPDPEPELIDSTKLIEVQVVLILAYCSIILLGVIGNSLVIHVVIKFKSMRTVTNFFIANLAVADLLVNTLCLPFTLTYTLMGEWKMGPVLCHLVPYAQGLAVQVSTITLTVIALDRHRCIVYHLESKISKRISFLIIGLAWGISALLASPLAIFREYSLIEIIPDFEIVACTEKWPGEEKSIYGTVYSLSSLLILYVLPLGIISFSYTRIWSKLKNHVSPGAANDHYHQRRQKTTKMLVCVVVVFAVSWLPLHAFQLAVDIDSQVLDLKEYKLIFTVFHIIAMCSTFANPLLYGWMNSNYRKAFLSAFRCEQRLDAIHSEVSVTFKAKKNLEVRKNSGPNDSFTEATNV

[5] = target: Neuropeptide Y receptor type 4 (Homo sapiens, UniProt P50391); assay: Antagonist activity at human NPY4 receptor assessed as calcium mobilization by FLIPR assay; type: functional
Liver microsomes [6] = assay: Intrinsic clearance in human liver microsome; type: ADME
Liver microsomes [7] = assay: Intrinsic clearance in rat liver microsome; type: ADME
[8] = Plasma concentration in rat at 10 mg/kg, po after 4 hrs; type: ADME, organism-based; design: dose 10 mg/kg, route oral
Outline: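 Single oral dose of 10 mg/kg in rats, two animals. Plasma was sampled at 4 h and the two values averaged. LOQ 2 ng/mL.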

[9] = Drug uptake in rat brain at 10 mg/kg, po after 4 hrs; type: ADME, organism-based; design: dose 10 mg/kg, route oral; details: read-out: Drug uptake
Outline: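 Rat single oral dose of 10 mg/kg, two animals; plasma and brain homogenate levels measured at 4 h and averaged; quantification limit 2 ng/mL plasma, 2 ng/g brain.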

[10] = target: T2, Neuropeptide Y receptor type 1; assay: Binding affinity to NPY1 receptor
[11] = target: T1, Neuropeptide Y receptor type 5; assay: Binding affinity to NPY5 receptor
Rattus norvegicus = assay: Antistress activity against chronic mild stress Sprague-Dawley rat model assessed as increase sucrose consumption at 5 mg/kg, ip bid measured after 4 weeks; type: functional; details: route intraperitoneal

Chain of Neuropeptide Y receptor type 4 (P50391 whole entry): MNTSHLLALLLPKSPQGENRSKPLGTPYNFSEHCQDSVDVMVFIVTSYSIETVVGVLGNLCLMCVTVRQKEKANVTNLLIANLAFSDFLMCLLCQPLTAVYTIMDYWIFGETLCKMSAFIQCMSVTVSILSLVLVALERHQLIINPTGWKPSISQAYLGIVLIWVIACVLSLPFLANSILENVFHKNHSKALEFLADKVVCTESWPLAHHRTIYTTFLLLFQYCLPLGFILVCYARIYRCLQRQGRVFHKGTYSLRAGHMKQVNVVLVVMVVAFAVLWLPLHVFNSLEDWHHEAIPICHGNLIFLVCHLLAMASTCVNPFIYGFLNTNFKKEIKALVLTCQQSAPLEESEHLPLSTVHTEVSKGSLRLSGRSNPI

Structure (SMILES)	IC50 [1] [nM]	Ki [2] [nM]	also measured
CS(=O)(=O)NC[C@H]1CC[C@H](Nc2nc3c(s2)CCOc2ccccc2-3)CC1	3.9	16.1	
O=S(=O)(NC[C@H]1CC[C@H](Nc2nc3c(s2)CCSc2ccccc2-3)CC1)c1cccs1	3.8	1.9	IC50 [3]: > 1000 nM; IC50 [4]: > 1000 nM; IC50 [5]: > 1000 nM; CL (Liver microsomes [6]): 6.9 L/min; CL (Liver microsomes [7]): 120 mL/min; concentration at 4 h [8]: 8 ng/mL; concentration at 4 h [9]: 10 ng/g
CS(=O)(=O)NCCCCCNc1nc2c(s1)CCCc1ccc(F)cc1-2	0.9		
COc1ccc2c(c1)OCCc1sc(NC[C@H]3CC[C@H](NS(C)(=O)=O)CC3)nc1-2		6.7	
CCS(=O)(=O)NCCCCCNc1nc2c(s1)CCSc1ccccc1-2	0.6	0.8	concentration at 4 h [8]: 14 ng/mL
CS(=O)(=O)NC[C@H]1CC[C@H](Nc2nc3c(s2)CCCc2ccc(F)cc2-3)CC1		1.1	
CCS(=O)(=O)NC[C@H]1CC[C@H](Nc2nc3c(s2)CCSc2ccccc2-3)CC1	30.8	2.8	IC50 [3]: > 1000 nM; IC50 [4]: > 1000 nM; IC50 [5]: > 1000 nM
CS(=O)(=O)NCCCCCNc1nc2c(s1)CCSc1ccc(F)cc1-2		1.7	CL (Liver microsomes [6]): 6.8 L/min; CL (Liver microsomes [7]): 89 mL/min; concentration at 4 h [8]: 61 ng/mL; concentration at 4 h [9]: 140 ng/g
Cn1cnc(S(=O)(=O)NC[C@H]2CC[C@H](Nc3nc4c(s3)CCSc3ccccc3-4)CC2)c1	10.4	21.5	
CC(C)S(=O)(=O)NCCOCCNc1nc2c(s1)CCCc1ccc(F)cc1-2		2.4	
COc1ccccc1CNCCCCCCNCCSSCCNCCCCCCNCc1ccccc1OC [BENEXTRAMINE]			Ki [10]: 1800 nM; Ki [11]: 5000 nM
COc1ccc(C)cc1S(=O)(=O)NC[C@H]1CC[C@H](Nc2nc3c(s2)CCSc2ccccc2-3)CC1	34.6	4.9	IC50 [3]: > 1000 nM; IC50 [4]: > 1000 nM; IC50 [5]: > 1000 nM
CS(=O)(=O)NCCCCCNc1nc2c(s1)CCSc1ccccc1-2	5	8.8	
O=S(=O)(CC(F)(F)F)NCCCCCNc1nc2c(s1)CCCc1ccc(F)cc1-2	9.9	7.5	
CN(C)CCC[C@@]1(c2ccc(F)cc2)OCc2cc(C#N)ccc21 [ESCITALOPRAM]			Activity (Rattus norvegicus): >10%
CS(=O)(=O)N[C@H]1CC[C@H](Nc2nc3c(s2)CCCc2ccc(F)cc2-3)CC1	8.8	27	
CC(C)S(=O)(=O)NCCCCCNc1nc2c(s1)CCCc1ccc(F)cc1-2	98.7	46	
O=S(=O)(NC[C@H]1CC[C@H](Nc2nc3c(s2)CCSc2ccccc2-3)CC1)c1cccc2ccccc12	43.6	13.9	
O=S(=O)(CC(F)(F)F)NCCCCNc1nc2c(s1)CCCc1ccc(F)cc1-2	1.9	3.4	
COc1cccc2c1OCCc1sc(N[C@H]3CC[C@H](CNS(C)(=O)=O)CC3)nc1-2		1.1	
CCS(=O)(=O)NCCCCCNc1nc2c(s1)CCCc1ccc(F)cc1-2	1.3	0.9	
